# SKKanGAS inh – inhibitors of SKKanGAS S. pyogenes growth in kanamycin (SK-promoter or general growth effect); inhibition, % at 7.5 µM; 1.3% of 300,000 active; AID 1662; BacTiter-Glo, 6 h;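 active means mean replicate score, as percent of positive control median, at least 50; inconclusive means mean below 50 but one replicate at or above 50; inactive means mean and every replicate below 50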;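 further: strain carries kanamycin resistance gene driven by streptokinase promoter and grows in 40 µg/ml kanamycin; loss of luminescence reflects streptokinase promoter inhibition or plain growth inhibition; 0% = median of DMSO wells and 100% = positive control at its reference dose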
# Calb FLC – affects C. albicans growth with fluconazole. C. albicans CaCi-2 (fluconazole-resistant clinical isolate) + fluconazole, Alamar Blue growth, 48 h. 0.57% of 300,000 active. growth inhibition, % (test concentration not listed);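 active means growth inhibition above about 58% in most replicates, limit read from the data, passing the limit was not always enough; inconclusive means exactly half the replicates above a set limit; inactive means most replicates below a set limit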;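 further: all wells also contain fluconazole at 8 µg/ml as a sub-toxic cotreatment; 0% = median of DMSO wells and 100% = median of geldanamycin control wells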
# CSC inhib – cancer stem cell inhibition. 1.1% of 300,000 active. inhibition, % at 7.5 µM. cancer stem cell-like cells viability, luminescence; in the data active means inhibition above about 75%; inconclusive means no clear call, values can overlap the other calls; tested in HMLE shEcad cells
# T cruzi repl – blocks replication of Trypanosoma cruzi | T. cruzi beta-gal in NIH3T3, luminescence, 90 h | inhibition, % (no concentration beside the values) | 1.4% of 300,000 active | AID 1885;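 active means mean inhibition across valid replicates above about 55%, limit read from the data; inconclusive means mean below that limit but half or more replicates reach it; inactive means mean below it, under half of replicates reach it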;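 further: signal also drops with host cell toxicity which is not excluded here; 0% = plate median of DMSO wells and 100% = zero luminescence signal; higher percent means less beta-gal luminescence so fewer parasites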
#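 System: Mouse NIH/3T3 fibroblasts infected with β-gal-expressing T. cruzi Tulahuen C4 | Quantity: NIH/3T3 cells, 5,000 per well | Reagent: 5000 reporter trypomastigotes per well | Dosing: Compound pinned at 50 nL/well, DMSO | Schedule: 3 h host attachment, then at least 90 h co-culture | Detection: GalScreen luminescence, 60 min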
# Mdm2 MdmX PPI – disrupts the human Mdm2-MdmX interaction. O15151+Q00987. SaOS-2 split-luciferase Mdm2/MdmX complementation, luminescence. inhibition, % at 8 µM. 3% of 330,000 active. AID 485346;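 active means inhibition of at least 50% at 8 µM in the primary screen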
# Target sequence (O15151 whole entry, looked up): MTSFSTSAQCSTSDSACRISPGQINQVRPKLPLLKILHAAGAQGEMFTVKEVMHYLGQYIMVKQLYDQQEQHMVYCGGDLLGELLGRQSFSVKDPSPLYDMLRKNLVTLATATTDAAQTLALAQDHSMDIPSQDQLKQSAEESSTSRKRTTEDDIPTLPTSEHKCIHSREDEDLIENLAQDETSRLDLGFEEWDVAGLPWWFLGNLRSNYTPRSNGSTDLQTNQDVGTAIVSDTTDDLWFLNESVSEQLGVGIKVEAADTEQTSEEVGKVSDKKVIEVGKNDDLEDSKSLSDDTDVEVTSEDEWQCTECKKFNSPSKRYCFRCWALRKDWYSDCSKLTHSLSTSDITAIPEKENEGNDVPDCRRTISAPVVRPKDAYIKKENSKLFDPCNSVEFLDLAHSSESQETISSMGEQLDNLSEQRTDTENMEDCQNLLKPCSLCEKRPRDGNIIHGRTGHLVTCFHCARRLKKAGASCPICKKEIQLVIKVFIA
# Target sequence (Q00987 whole entry, looked up): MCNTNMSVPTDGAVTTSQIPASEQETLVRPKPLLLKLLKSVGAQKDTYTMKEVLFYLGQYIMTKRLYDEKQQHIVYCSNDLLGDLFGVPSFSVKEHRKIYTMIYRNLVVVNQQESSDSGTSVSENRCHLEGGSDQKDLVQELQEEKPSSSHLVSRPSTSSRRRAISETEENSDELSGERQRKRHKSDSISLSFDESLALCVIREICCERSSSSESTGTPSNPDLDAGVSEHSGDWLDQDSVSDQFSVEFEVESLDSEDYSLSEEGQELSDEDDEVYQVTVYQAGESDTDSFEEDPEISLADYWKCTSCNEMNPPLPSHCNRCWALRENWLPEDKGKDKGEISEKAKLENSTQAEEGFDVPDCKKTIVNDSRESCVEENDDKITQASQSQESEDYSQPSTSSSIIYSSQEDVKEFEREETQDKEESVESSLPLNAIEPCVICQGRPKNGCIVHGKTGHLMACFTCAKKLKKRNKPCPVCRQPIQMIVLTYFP
# Beta cell apopt – beta cell apoptosis inhibition. INS-1E cytokine-induced death, ATP luminescence, 48 h; percent of positive-control rescue, neutral wells zero. protection from apoptosis, % (test concentration not listed). 0.8% of 300,000 active;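 active means Every replicate reaches about 75%, or at least half do and their mean reaches it too, limit read from the data; inconclusive means At least half of replicates reach the limit but their mean does not; inactive means Under half of replicates reach the limit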;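 further: 0% = cytokine-treated negative control wells and 100% = positive control rescue; higher means more ATP so stronger rescue from cytokine killing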
# Mdm2 MdmX conf – confirmation of human Mdm2/MdmX interaction inhibitors; AID 489028; shares compounds with Mdm2 MdmX PPI; 55% of 10,000 active; inhibition, % at 8 µM; Mdm2-MdmX binding, luminescent assay; in the data active means inhibition above about 40%
# Full FLuc ctr – counter-screen for Mdm2/MdmX inhibitors: full-length luciferase; shares compounds with Mdm2 MdmX PPI; SaOS-2 full-length luciferase counterscreen, luminescence; 77% of 6,200 active; AID 504607; inhibition, % at 8 µM;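 active means mean inhibition at 8 µM reaching about 37%, which flags the compound as non-specific, limit read from the data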;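 further: p53-null SaOS-2 cells with luciferase driven by a doxycycline-inducible promoter; compound on cells about two nights before reading with doxycycline added after day one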
# Starred values were filed as active, the others as inactive; ? = inconclusive; . = not tested or not shown. An excerpt weighted towards active compounds, which were near 5.7% of everything screened.
SMILES,SKKanGAS inh,Calb FLC,CSC inhib,T cruzi repl,Mdm2 MdmX PPI,Beta cell apopt,Mdm2 MdmX conf,Full FLuc ctr
CCc1ccc(NC(=O)c2ccc(F)c(S(=O)(=O)NCC3COc4ccccc4O3)c2)cc1 (stereo not drawn),50*,4,3,7,56*,33,40*,55*
CN1CCN(Cc2c(O)ccc3cc(Br)ccc23)CC1,-1,-1,-36,8,51*,3,8,.
COc1ccc(C(NC(=O)CC(C)C)c2c(O)ccc3ccccc23)cc1 (stereo not drawn),10,-59,13,13,9,-6,.,.
C=C(C)c1cccc(C(C)(C)NC(=O)N2CCCC2)c1,-4,-27,-8,4,-9,-2,.,.
Cc1[nH]nc2c1C(c1cc(Br)cs1)C(C#N)=C(N)O2 (stereo not drawn),-10,11,23,0,70*,-10,30,.
CC1CCCC(C)N1C(=O)CNCc1ccc2c(c1)OCO2 (stereo not drawn),-4,0,2,-11,8,-3,.,.
CN1CCN(c2ncnc3scc(-c4ccccc4Cl)c23)CC1,-2,7,-14,-16,70*,-21,79*,29
CN1CCN(c2ccc(NC(=O)c3ccc(-c4cccc([N+](=O)[O-])c4)o3)cc2)CC1,-16,11,-14,50,-4,4,.,.
Cc1cc(-c2c(C)[nH]n(-c3ccccc3)c2=O)n(-c2ccccc2)n1,0,15,-1,-10,19,4,.,.
CC(C)C[C@H](NC(=O)c1[nH]cnc1C(=O)N[C@@H](Cc1ccccc1)C(=O)OC(C)(C)C)C(=O)OC(C)(C)C,83*,0,0,30,80*,26,22,.
O=C(Nc1nc2ccccc2s1)Nc1ccc([N+](=O)[O-])cc1Cl,4,1,10,-4,42,9,.,.
O=c1c(Cl)c(Cl)cnn1Cc1nnc(-c2ccccc2Br)o1,16,-41,.,57*,100*,.,100*,54*
CCCOc1cc(C)c(S(=O)(=O)NCc2cccs2)cc1C,.,.,-13,.,-6,-5,.,.
Fc1ccc(Nc2nc(-c3ccncc3)nc3ccccc23)cc1,-7,-19,-17,36,44,13,.,.
Cc1cccc(NS(=O)(=O)c2ccc(C)c(C(=O)OCC(=O)Nc3cc(C)on3)c2)c1,4,7,10,6,88*,-4,76*,32
CC(C)(C)C(C(Oc1ccc(Cl)cc1)n1cncn1)n1nnnc1C(c1cccc(Cl)c1)N1CCCCC1 (stereo not drawn),42,13,45,55*,57*,.,31,.
CCOc1ccc(C(C)=O)cc1COC(=O)CNC(=O)C12CC3CC(CC(C3)C1)C2,.,.,7,.,57*,-4,2,.
CN(C)c1ccc(NC(=O)CSc2nc(C3CC3)nc3ccccc23)cc1,-2,-5,.,24,79*,2,44*,54*
CC(=O)Nc1ncnc2c1c(-c1ccc(Cl)cc1)nn2C(C)(C)C,0,102*,19,61*,73*,-1,37,55*
Cc1[nH]n(-c2nc(-c3ccc(Cl)cc3)cs2)c(=O)c1N=Nc1ccc(O)cc1,61*,-3,-2,?,63*,52,36,83*
O=C(Nc1ccc([N+](=O)[O-])cc1)Nc1ccon1,-2,?,.,-9,66*,33,67*,73*
CCc1ccc(C(O)(CC(C)C)C(CN2CCOCC2)c2ccccc2)cc1 (stereo not drawn),3,-10,50,3,83*,4,85*,27
CCOC(=O)C(Cc1ccc(NC(=O)/C(=C/c2ccccc2)NC(=O)c2ccccc2)cc1)N1C(=O)c2ccccc2C1=O (stereo not drawn),-6,-3,0,-5,52*,-2,19,.
C=CCn1c(COc2ccccc2)nnc1SCC(=O)N/N=C/c1ccc(C)cc1,0,-3,7,-8,-7,-8,.,.
CCCCCCCCCCCCCCCC[n+]1cccc(C(=O)N(CC)CC)c1,92*,69,143*,44,77*,91*,66*,18
SMILES,SKKanGAS inh,Calb FLC,CSC inhib,T cruzi repl,Mdm2 MdmX PPI,Beta cell apopt,Mdm2 MdmX conf,Full FLuc ctr
CCc1ccc2nc(N(CCCN(C)C)C(=O)c3ccc(C(=O)c4ccccc4)cc3)sc2c1,9,4,24,37,74*,2,21,.
COc1ccccc1C(=O)Nc1ccc(OCC(=O)N2CC(C)OC(C)C2)cc1 (stereo not drawn),.,.,-3,.,8,-1,.,.
Cc1ccc(C(=O)N/N=C/c2c(O)ccc3ccccc23)cn1,60*,89*,81*,67*,75*,.,82*,27
O=C(c1cccs1)N1CCN(c2cccc(Cl)c2)CC1,0,-2,1,-3,28,-3,.,.
CSc1ccc(NC(=O)NCCCN2CCC(Cc3ccccc3)CC2)cc1,4,-1,26,10,61*,10,16,.
CCOc1ccc(Cn2nnc(-c3ccc(S(C)(=O)=O)cc3)n2)cc1OCC,.,.,-10,.,16,1,.,.
Cc1ccc(C)c(C(=O)O/N=C(\N)c2ccc(Br)cc2)c1,3,-2,0,1,57*,-5,54*,104*
c1ccc(N(c2ccccc2)c2nc(-n3ccnc3)nc(-n3ccnc3)n2)cc1,12,-9,20,47,27,8,.,.
O=C(CCN1C(=O)/C(=C/c2ccc(F)cc2)SC1=S)NCCc1ccc(O)cc1,-9,-8,53,-10,87*,-20,66*,42*
O=C(Nc1ccc(Cl)cc1)Nc1cc([N+](=O)[O-])ccc1F,-5,1,43,35,49,29,.,.
COc1cccc(NC(=O)CCC(=O)N2CC(C)Oc3ccc(C)cc32)c1 (stereo not drawn),-3,-10,-9,4,15,0,.,.
COc1ccc(OC)c(S(=O)(=O)Nc2ccc(-c3ccc4nnc(C)n4n3)cc2)c1,0,4,29,4,51*,-1,61*,65*
Cc1ccc(-c2cc(C(F)F)n3ncc(C(=O)Nc4c(C)nn(Cc5c(Cl)cccc5Cl)c4C)c3n2)cc1,21,-2,15,-5,80*,9,-9,.
CCC(=O)N1CCCc2cc(S(=O)(=O)CCC(=O)Nc3ccccc3C)ccc21,-4,2,4,-8,13,-5,.,.
CC1CCN(C(=O)COC(=O)CCC(=O)c2ccc(Cl)cc2)CC1,.,.,7,.,15,-3,.,.
CCCN1CCN(S(=O)(=O)c2ccc(-n3cnnn3)cc2)CC1,5,2,.,-4,9,.,.,.
O=C(C[C@H]1C[C@H](C(=O)N2CCCCC2)[C@@]2(CCc3ccccc3)c3[nH]c4ccc(Cl)cc4c3CCN2C1=O)NCCc1ccccn1,.,.,.,.,26,.,.,.
O=C(c1cc([N+](=O)[O-])ccc1N1CCOCC1)N1CCN(c2ccccc2)CC1,-4,3,.,10,58*,53,77*,95*

# Screens from PubChem BioAssay.
